Measurements reported in ChEMBL document CHEMBL3621187, “Novel Lobophorins Inhibit Oral Cancer Cell Growth and Induce Atf4- and Chop-Dependent Cell Death in Murine Fibroblasts” (ACS Med Chem Lett, 2015).
The source made the active and inactive calls. No cut-off for these calls is given here.

Key:
MEF [1] = assay: Activation of unfolded protein response in Atf4-deficient mouse MEF assessed as effect on Noxa expression at 40 uM after 6 hrs by qRT-PCR analysis; assay type: functional, cell-based
How it was run: (§1)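 Atf4-null murine embryonic fibroblasts and wildtype littermate controls were exposed to 40 μM for 6 h, with 2.5 μg/mL tunicamycin as comparator. cDNA libraries were made from the cells, and Noxa, Puma and Trb3 transcripts were quantified by qRT-PCR.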

MEF [2] = assay: Activation of unfolded protein response in Atf4-deficient mouse MEF assessed as effect on Puma expression at 40 uM after 6 hrs by qRT-PCR analysis; assay type: functional, cell-based; how it was run: as §1
MEF [3] = assay: Activation of unfolded protein response in Atf4-deficient mouse MEF assessed as effect on Trb3 expression at 40 uM after 6 hrs by qRT-PCR analysis; assay type: functional, cell-based; how it was run: as §1
UMSCC1 [4] = assay: Cytotoxicity against human UMSCC1 cells at 1.25 to 80 uM up to 48 hrs by ATP-based luminescent proliferation assay; assay type: functional, cell-based
How it was run: (§2)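 Floor-of-mouth OSCC lines (UMSCC1, UMSCC14A) and nonmalignant primary human epidermal keratinocytes were treated at 1.25–80 μM for 24 and 48 h. Growth was measured by ATP-based luminescent proliferation assay, and OSCC vs keratinocytes was compared by two-way ANOVA.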

UMSCC14A [5] = assay: Cytotoxicity against human UMSCC14A cells at 1.25 to 80 uM up to 48 hrs by ATP-based luminescent proliferation assay; assay type: functional, cell-based; how it was run: as §2
[6] = Cytotoxicity against human HEK cells at 1.25 to 80 uM after 24 hrs by ATP-based luminescent proliferation assay; assay type: cell-based; how it was run: as §2
[7] = Cytotoxicity against human HEK cells at 1.25 to 80 uM after 48 hrs by ATP-based luminescent proliferation assay; assay type: cell-based; how it was run: as §2
UMSCC14A [8] = assay: Activation of unfolded protein response in human UMSCC14A cells assessed as increase of BiP/GRP78 expression at 40 uM after 6 to 12 hrs by qRT-PCR analysis; assay type: functional, cell-based
[9] = Activation of unfolded protein response in human UMSC23 cells assessed as increase of CHOP expression at 40 uM after 6 to 12 hrs by qRT-PCR analysis; assay type: functional, cell-based
[10] = Activation of unfolded protein response in human UMSC23 cells assessed as increase of spliced XBP1 expression at 40 uM after 6 to 12 hrs by qRT-PCR analysis; assay type: functional, cell-based
[11] = Activation of unfolded protein response in human UMSC23 cells assessed as increase of GADD34 expression at 40 uM after 6 to 12 hrs by qRT-PCR analysis; assay type: functional, cell-based
[12] = Activation of unfolded protein response in human UMSC23 cells assessed as increase of ATF3 expression at 40 uM after 6 to 12 hrs by qRT-PCR analysis; assay type: functional, cell-based
[13] = Activation of unfolded protein response in human UMSC23 cells assessed as increase of BiP/GRP78 expression at 40 uM after 6 to 12 hrs by qRT-PCR analysis; assay type: functional, cell-based
MEF [14] = assay: Antiproliferative activity against Atf4-deficient mouse MEF after 16 hrs by ATP-based luminescent proliferation assay; assay type: functional, cell-based
How it was run: (§3)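 Atf4−/− and Chop−/− murine embryonic fibroblasts, each with wildtype littermate controls, were dosed across a concentration series for 16 h. Proliferation was read by ATP-based luminescence, and wildtype vs null was compared by two-way ANOVA (dose, interaction).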

MEF [15] = assay: Antiproliferative activity against Chop-deficient mouse MEF after 16 hrs by ATP-based luminescent proliferation assay; assay type: functional, cell-based; how it was run: as §3
MEF [16] = assay: Antiproliferative activity against mouse MEF harboring eIF2-alpha (Ser51Ala) mutant after 16 hrs by ATP-based luminescent proliferation assay; assay type: functional, cell-based
UMSCC1 [17] = assay: Activation of unfolded protein response in human UMSCC1 cells assessed as increase of CHOP expression at 40 uM after 6 to 12 hrs by qRT-PCR analysis; assay type: functional, cell-based
How it was run: (§4)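 UMSCC1 oral squamous carcinoma cells were treated for 6 or 12 h, and UPR marker transcripts were quantified by qRT-PCR.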

UMSCC1 [18] = assay: Activation of unfolded protein response in human UMSCC1 cells assessed as increase of spliced XBP1 expression at 40 uM after 6 to 12 hrs by qRT-PCR analysis; assay type: functional, cell-based; how it was run: as §4
UMSCC1 [19] = assay: Activation of unfolded protein response in human UMSCC1 cells assessed as increase of GADD34 expression at 40 uM after 6 to 12 hrs by qRT-PCR analysis; assay type: functional, cell-based; how it was run: as §4
UMSCC1 [20] = assay: Activation of unfolded protein response in human UMSCC1 cells assessed as increase of ATF3 expression at 40 uM after 6 to 12 hrs by qRT-PCR analysis; assay type: functional, cell-based; how it was run: as §4
UMSCC1 [21] = assay: Activation of unfolded protein response in human UMSCC1 cells assessed as increase of BiP/GRP78 expression at 40 uM after 6 to 12 hrs by qRT-PCR analysis; assay type: functional, cell-based; how it was run: as §4
UMSCC14A [22] = assay: Activation of unfolded protein response in human UMSCC14A cells assessed as increase of CHOP expression at 40 uM after 6 to 12 hrs by qRT-PCR analysis; assay type: functional, cell-based
UMSCC14A [23] = assay: Activation of unfolded protein response in human UMSCC14A cells assessed as increase of spliced XBP1 expression at 40 uM after 6 to 12 hrs by qRT-PCR analysis; assay type: functional, cell-based
UMSCC14A [24] = assay: Activation of unfolded protein response in human UMSCC14A cells assessed as increase of GADD34 expression at 40 uM after 6 to 12 hrs by qRT-PCR analysis; assay type: functional, cell-based
UMSCC14A [25] = assay: Activation of unfolded protein response in human UMSCC14A cells assessed as increase of ATF3 expression at 40 uM after 6 to 12 hrs by qRT-PCR analysis; assay type: functional, cell-based

| SMILES | Activity (MEF [1]) | Activity (MEF [2]) | Activity (MEF [3]) | Activity (UMSCC1 [4]) | Activity (UMSCC14A [5]) | Activity [6] | Activity [7] | also measured |
| --- | --- | --- | --- | --- | --- | --- | --- | --- |
| COC(=O)N[C@H]1[C@@H](C)O[C@@H](O[C@H]2C/C=C(\C)[C@@H]3C=C[C@@H]4[C@@H](O[C@H]5C[C@@H](O[C@H]6C[C@@H](O)[C@@H](O[C@@H]7C[C@@H](O)[C@@H](OC)[C@H](C)O7)[C@H](C)O6)[C@@H](O)[C@H](C)O5)[C@@H](C)C[C@H](C)[C@H]4[C@]3(C)C(=O)C3=C(O)[C@@]4(C[C@@H](C)C(CO)=C[C@H]4/C=C/2C)OC3=O)C[C@]1(C)[N+](=O)[O-] | inactive | inactive | inactive | Active | Active | Non-toxic | Toxic | – |
| COC(=O)N[C@H]1[C@@H](C)O[C@@H](O[C@H]2C/C=C(\C)[C@@H]3C=C[C@@H]4[C@@H](O[C@H]5C[C@@H](O[C@H]6C[C@@H](O)[C@@H](O[C@@H]7C[C@@H](O)[C@@H](OC)[C@H](C)O7)[C@H](C)O6)[C@@H](O)[C@H](C)O5)[C@@H](C)C[C@H](C)[C@H]4[C@]3(C)C(=O)C3=C(O)[C@@]4(C[C@@H](C)C(CO)=C[C@H]4/C=C/2C)OC3=O)C[C@]1(C)O | – | – | – | Active | Active | Non-toxic | – | – |
| COC(=O)N[C@H]1[C@@H](C)O[C@@H](O[C@H]2C/C=C(\C)[C@@H]3C=C[C@@H]4[C@@H](O[C@H]5C[C@@H](O[C@H]6C[C@@H](O)[C@@H](O[C@@H]7C[C@@H](O)[C@@H](OC)[C@H](C)O7)[C@H](C)O6)[C@@H](O)[C@H](C)O5)[C@@H](C)C[C@H](C)[C@H]4[C@]3(C)C(=O)C3=C(O)[C@@]4(C[C@@H](C)C(C)=C[C@H]4/C=C/2C)OC3=O)C[C@]1(C)[N+](=O)[O-] | – | – | – | Active | Active | Non-toxic | Toxic | – |
| COC(=O)N[C@H]1[C@@H](C)O[C@@H](O[C@H]2C/C=C(\C)[C@@H]3C=C[C@@H]4[C@@H](O[C@H]5C[C@@H](O[C@H]6C[C@@H](O)[C@@H](O)[C@H](C)O6)[C@@H](O)[C@H](C)O5)[C@@H](C)C[C@H](C)[C@H]4[C@]3(C)C(=O)C3=C(O)[C@@]4(C[C@@H](C)C(C)=C[C@H]4/C=C/2C)OC3=O)C[C@]1(C)[N+](=O)[O-] | inactive | inactive | inactive | Active | Active | Non-toxic | – | Activity (UMSCC14A [8]): Active; Activity [9]: Active; Activity [10]: Active; Activity [11]: Active; Activity [12]: Active; Activity [13]: Active; Activity (MEF [14]): inactive; Activity (MEF [15]): inactive; Activity (MEF [16]): inactive; Activity (UMSCC1 [17]): Active; Activity (UMSCC1 [18]): Active; Activity (UMSCC1 [19]): Active; Activity (UMSCC1 [20]): Active; Activity (UMSCC1 [21]): Active; Activity (UMSCC14A [22]): Active; Activity (UMSCC14A [23]): Active; Activity (UMSCC14A [24]): Active; Activity (UMSCC14A [25]): Active |
